Shown are actives, neighbours in structure and some others; about 1.8% of the full set was active somewhere.
eLon inh – inhibitors of E. coli Lon protease, primary screen, biochemical, fluorescence polarization; hit rate 0.42% among 360,000; inhibition, % at 7.94 µM; purified E. coli Lon protease; AID 602123, 2011; P0A9M0; in the data active = inhibition above about 13%, passing the limit was not always enough;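 note: 0% = enzyme with probe and DMSO and 100% = no enzyme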
Target sequence (P0A9M0 whole entry, looked up): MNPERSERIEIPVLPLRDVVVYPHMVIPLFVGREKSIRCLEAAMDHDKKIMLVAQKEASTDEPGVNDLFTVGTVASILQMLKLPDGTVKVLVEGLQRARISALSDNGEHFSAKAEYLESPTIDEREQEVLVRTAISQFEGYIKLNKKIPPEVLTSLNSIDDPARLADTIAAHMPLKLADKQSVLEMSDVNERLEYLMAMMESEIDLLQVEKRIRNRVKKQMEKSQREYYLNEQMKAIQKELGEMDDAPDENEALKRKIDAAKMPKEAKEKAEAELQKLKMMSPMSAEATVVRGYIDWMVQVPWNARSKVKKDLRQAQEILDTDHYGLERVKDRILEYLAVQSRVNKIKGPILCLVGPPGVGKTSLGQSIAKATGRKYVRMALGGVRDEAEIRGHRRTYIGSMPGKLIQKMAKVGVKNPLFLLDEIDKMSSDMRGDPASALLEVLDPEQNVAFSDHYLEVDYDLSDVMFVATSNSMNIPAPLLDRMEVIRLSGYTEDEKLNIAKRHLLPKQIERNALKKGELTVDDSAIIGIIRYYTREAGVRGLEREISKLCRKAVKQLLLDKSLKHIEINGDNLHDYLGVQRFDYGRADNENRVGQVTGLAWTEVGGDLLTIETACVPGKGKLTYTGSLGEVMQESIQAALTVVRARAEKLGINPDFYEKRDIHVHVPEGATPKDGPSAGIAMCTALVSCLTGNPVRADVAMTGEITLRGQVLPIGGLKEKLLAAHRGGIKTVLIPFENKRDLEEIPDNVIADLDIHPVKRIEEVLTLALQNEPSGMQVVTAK
SKN-1 inh – suppressors of acrylamide-induced Pgst-4::GFP reporter in worms, primary screen, SKN-1 inhibitor project, whole organism, uHTS, GFP/RFP fluorescence ratio, strain VP596 | C. elegans VP596 Pgst-4::GFP/RFP ratio, 24 h | inhibition, % at 21.8 µM | hit rate 0.49% among 360,000 | AID 624304, 2012;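 active = interference check ratio from 0.5 to 1.5 plus GFP to RFP signal ratio inhibition reaching or exceeding a fixed threshold, cut at about 30% in these data, passing the limit was not always enough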
Tb MetRS inh – T. brucei MetRS inhibitors, primary screen, biochemical, luminescence. purified T. brucei MetRS, ATP depletion, Kinase-Glo luminescence. inhibition, % at 11.9 µM. hit rate 0.4% among 360,000;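 active = inhibition above a per-plate cutoff of the control wells' mean inhibition plus 3 SD, cut at about 5.5% in these data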;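 note: 0% = DMSO wells median and 100% = median of wells with control inhibitor compound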
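Assay system: T. brucei methionyl-tRNA synthetase, purified | Medium: HEPES buffer with MgCl2, KCl, DTT, spermine, BSA, pyrophosphatase | Compound: 11.9 µM single point | Incubation: 15 min enzyme-compound preincubation, 2 h reaction, 10 min detection, 25 °C | Measured by: Kinase-Glo luciferase luminescence reporting remaining unconsumed ATP | Measure: % inhibition normalized to control-well medians | Replication: Singlicate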
PREPL inh – PREPL enzyme inhibitors, primary screen, biochemical, fluorescence polarization; hit rate 0.68% among 320,000; Prolyl endopeptidase-like (Homo sapiens), Q4J6C6; inhibition, % at 5.96 µM; recombinant PREPL, fluorescence polarization activity-based probe; in the data active = inhibition above about 43%;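 note: 0% = enzyme with DMSO and 100% = wells lacking enzyme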
hiPSC survival – enhancers of single-cell hiPSC survival, primary screen, ATPlite luminescence; hit rate 0.044% among 360,000; survival enhancement, % at 20 µM; 100% = ROCK inhibitor wells, 0% = DMSO; AID 602274, 2012; in the data active = survival enhancement above about 18%;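 note: cells exposed to compounds for 16 hours before the ATP read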
MT1-MMP act inh – blockers of MT1-MMP proenzyme processing, primary screen, HT1080 RFP-PRO-GFP cells, GFP/RFP fluorescence | Matrix metalloproteinase-14 (Homo sapiens), P50281 | GFP/RFP ratio fluorescence, overnight; percent of plate control window, DMSO zero | GFP/RFP ratio change, % at 20 µM | hit rate 0.061% among 360,000 | AID 651647, 2012;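 active = GFP/RFP ratio change of at least 30% with cell ATP level not reduced by more than half and red fluorescence within 50% of control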
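Read-out: GFP/RFP fluorescence ratio; Test system: RFP-PRO-GFP reporter HT1080 cells; Compound dosing: single-point 20 µM compound, 1% DMSO; Times: overnight compound exposure at 37 °C.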
TbMetRS confirm – T. brucei MetRS inhibitors, confirmation, biochemical, luminescence; shares compounds with Tb MetRS inh; T. brucei MetRS enzyme, luminescence (ATP depletion); inhibition, % at 11.9 µM; hit rate 93% among 1,400; AID 624412, 2012; in the data active = inhibition above about 7%
Jurkat cytotox – Jurkat T cell cytotoxicity, cytotoxicity control for T. brucei MetRS inhibitor project, luminescence, high throughput; hit rate 12% among 1,400; Jurkat cells viability, ATP luminescence; shares compounds with Tb MetRS inh; inhibition, % at 8.3 µM; in the data active = inhibition above about 15%;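 note: 0% = vehicle and 100% = reference inhibitor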
TbMetRS FP orth – T. brucei MetRS inhibitors, orthogonal assay for T. brucei MetRS inhibitor project, biochemical, fluorescence polarization; shares compounds with Tb MetRS inh; purified T. brucei MetRS; inhibition, % at 11.9 µM; hit rate 44% among 1,400; in the data active = inhibition above about 17%;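 note: 0% = vehicle wells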
The depositor's hits bear a star; . = no result shown.

SMILES	eLon inh	SKN-1 inh	Tb MetRS inh	PREPL inh	hiPSC survival	MT1-MMP act inh	TbMetRS confirm	Jurkat cytotox	TbMetRS FP orth
CN(C)c1ccc(NC(=O)CSc2nnc(-c3ccco3)c(-c3ccco3)n2)cc1	9	30	0	7	0	-3	.	.	.
Cc1cccc(-n2c(C)nc3cc(C(=O)NCCN4CCOCC4)ccc32)c1	1	6	0	.	8	3	.	.	.
Cc1ccc(/C=N/NC(=O)CSc2nc3nc(C)cc(C)n3n2)cc1	-5	4	-1	24	4	5	.	.	.
C=CCNC(=S)NNC(=O)CSc1nc2ccccc2s1	-12	1	7.6*	-4	0	3	14*	4	1
COc1ccccc1NS(=O)(=O)c1cccc(NC(=O)Nc2ccc(Cl)cc2)c1	8	1	51*	-2	-2	-1	78*	4	103*
CCOc1c(Br)cc(CNc2ccc(N3CCN(C(C)=O)CC3)cc2)cc1OC	1	-3	0	20	0	-4	.	.	.
CC(C)NC(=O)CCCOc1ccc(Cl)cc1Cl	1	12	6.3*	2	3	-2	11*	-11	-2
N#Cc1ccc(Cl)cc1NC(=O)COC(=O)c1cccc(S(=O)(=O)N2CCOCC2)c1	2	3	-1	11	0	3	.	.	.
CCOC(=O)C1(C)CCCN(C(=O)c2ccccc2F)C1 (centres undefined)	7	0	0	.	1	1	.	.	.
CCCCn1c(NS(=O)(=O)c2ccccc2)c(S(=O)(=O)c2ccc(C)cc2)c2nc3ccccc3nc21	-15	-3	16*	37	-1	-12	12*	1	9
NC(=O)[C@@H]1CCCNc2c(I)cc([N+](=O)[O-])cc2C(=O)N[C@@H](CCC(=O)O)C(=O)N[C@@H](CO)C(=O)N1	1	20	0	4	0	-2	.	.	.
CS(=O)(=O)c1ccc(Cl)c(NC(=O)C2CCCCN2S(=O)(=O)c2ccccc2)c1 (centres undefined)	-7	9	0	1	0	1	.	.	.
CCO[C@@H]1OC(C(=O)NCc2nc3ccccc3[nH]2)=C[C@H](C(C)(C)C)[C@H]1CCCO	0	-8	6.4*	4	-3	29	33*	71*	13
Cc1[nH]c2ccccc2c1/C=N/NC(=O)CNC(=O)c1ccco1	-1	15	0	-1	-1	3	.	.	.
COc1cccc(-n2c(SCC(=O)N3CCOCC3)nnc2-c2c[nH]c3ccccc23)c1	-6	-15	18*	-3	3	-1	30*	9	6
O=C(Cc1ccc(Cl)cc1)Nc1ccc(Br)cc1	2	10	6.1*	4	0	-1	11*	5	6
CCC(=O)c1c[nH]c(C(=O)NCc2cccc(C(F)(F)F)c2)c1	-7	9	6.0*	11	1	1	12*	5	9
COc1cc(/C=C/C(=O)N2CCN(Cc3ccccc3)CC2)cc(OC)c1OC	-14	13	-1	6	1	0	.	.	.
CCOc1ccc(S(=O)(=O)N(CC(=O)Nc2cccnc2)c2ccc(F)cc2)cc1	-6	1	0	-8	0	0	.	.	.
N#Cc1nc(COc2ccc(Cl)cc2)oc1NCc1ccc2c(c1)OCO2	3	20	5.7*	-11	-4	3	9.8*	1	12
CCOC1=C2CN(S(=O)(=O)c3ccc(C)cc3)C(c3cccc(Cl)c3)CC2N(S(=O)(=O)c2ccc(Cl)cc2)C(c2ccccc2)C1 (centres undefined)	.	-7	-1	.	.	11	.	.	.
O=C(CN1C(=O)/C(=C2\SC(=S)N(CCS(=O)(=O)O)C2=O)c2ccccc21)Nc1cccc(Br)c1	-1	11	19*	-1	0	0	20*	-5	1
CCN(CC)S(=O)(=O)c1cc(C(=O)N(C)CC(=O)Nc2ccc(Cl)cc2)ccc1Cl	9	-9	43*	-6	0	-2	57*	1	24*
CCOc1ccccc1N(C)C(=O)c1sc2ncn(CC(=O)N3CCCCC3C)c(=O)c2c1C (centres undefined)	1	2	1	2	0	1	.	.	.
Cc1cc(/C=C(\C#N)c2nc3ccccc3[nH]2)c(C)n1C	9	22	1	23	-3	1	.	.	.
SMILES	eLon inh	SKN-1 inh	Tb MetRS inh	PREPL inh	hiPSC survival	MT1-MMP act inh	TbMetRS confirm	Jurkat cytotox	TbMetRS FP orth
COc1ccc(C(CNC(=O)Cc2c(F)cccc2Cl)N2CCCCC2)cc1 (centres undefined)	-8	-2	-1	2	-1	3	.	.	.
O=C(N/N=C/C1CC=CCC1)c1ccc(O)cc1O (centres undefined)	-2	3	0	3	2	-3	.	.	.
C#Cc1ccc([C@H]2C=C(C(=O)NCc3nc4ccccc4[nH]3)O[C@@H](OCc3ccc(CO)cc3)C2)cc1	-12	-3	32*	1	-1	-6	85*	0	68*
CC1(C(=O)NS(=O)(=O)c2ccc(Br)cc2)CCN1C(=O)c1cccc(F)c1 (centres undefined)	5	1	0	.	0	-1	.	.	.
O=C(NCCNC(=O)c1ccccc1O)c1ccccc1O	-5	17	2	-23	2	4	.	.	.
COc1cc(/C=C(\C#N)c2nc3ccc(C)cc3[nH]2)c([N+](=O)[O-])cc1OC	-10	17	5	22	0	-2	.	.	.
COc1ccc(NC(=O)C2(C)Cc3c(-c4cccc(C(N)=O)c4)ccnc3O2)cc1 (centres undefined)	-1	18	0	.	3	13	.	.	.
O=C(NCc1nc2ccccc2[nH]1)C1=C[C@@H](c2csc3ccccc23)C[C@@H](OCCCCO)O1	-12	-18	72*	11	1	0	101*	-5	77*

Bioassay records (PubChem)
